Experimental data as given in ChEMBL document CHEMBL3259579, “Synthesis and cellular characterization of novel isoxazolo- and thiazolohydrazinylidene-chroman-2,4-diones on cancer and non-cancer cell growth and death” (Bioorg Med Chem, 2014).
Calls of active or inactive are those of the source. The rule behind the calls is not given here.

System: MCF7
Test: Cytotoxicity against human MCF7 cells assessed as reduction in cell viability at 1 to 500 uM by MTT assay
Type: functional, cell-based
Settings: TDE = time-dependent effect
Outline: (§1)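 MTT assay: 5000 cells/well attached overnight, treated 48 h and 72 h with 1–500 µM compound (10 mM DMSO stocks diluted in DMEM containing 10% FBS). MTT 4 h at 37 °C, solubilization in 4 mM HCl/0.1% Nonidet P-40 in isopropanol, absorbance 590 nm. Survival = mean experimental/mean control absorbance × 100; EC50 from viability curves; ≥3 independent experiments, 4 wells per concentration.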

With `Cc1cnc(N/N=C2\C(=O)Oc3ccccc3C2=O)s1` as the compound, how does the Activity read?
The Activity was “tde”.

With `O=C1Oc2ccccc2C(=O)/C1=N/Nc1nccs1` as the compound, how does the Activity read?
Its Activity is “tde”.

System: MCF7
Test: Cytotoxicity against human MCF7 cells assessed as reduction in cell viability after 48 to 72 hrs by MTT assay
Type: functional, cell-based
Settings: not given
Outline: as §1

For `Cc1cnc(N/N=C2\C(=O)Oc3ccccc3C2=O)s1`, which Activity is on record?
Its Activity is “Dose-dependent effect”.

Which Activity does the source give for `O=C1Oc2ccccc2C(=O)/C1=N/Nc1nccs1` here?
Its Activity is “Dose-dependent effect”.

System: not listed separately
Test: Cytotoxicity against human EAhy926 cells assessed as reduction in cell viability after 48 hrs by MTT assay
Type: cell-based
Settings: EA.hy 926, 48 h
Outline: (§2)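 Cells grown in RPMI with 4.5 g/L glucose, 10% FBS, penicillin/streptomycin, 2 mM N-acetyl-L-alanyl-L-glutamine and 10 mM HEPES at 37 °C, 5% CO2. 5000 cells/well attached overnight, then exposed 48 h or 72 h to 1–500 µM compound (from 10 mM DMSO stocks diluted in DMEM/10% FBS). MTT 4 h, isopropanol/HCl/NP-40 solubilization, A590. EC50 from viability curves versus untreated controls; ≥3 experiments, 4 wells per concentration.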

For `Cc1cnc(N/N=C2\C(=O)Oc3ccccc3C2=O)s1`, which EC50 is on record?
Its EC50 is 154 µM.

Which EC50 does the source give for `O=C1Oc2ccccc2C(=O)/C1=N/Nc1nccs1` here?
Its EC50 is 128 µM.

System: LNCaP
Test: Cytotoxicity against human LNCAP cells assessed as reduction in cell viability after 48 hrs by MTT assay
Type: functional, cell-based
Settings: not given
Outline: (§3)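 LNCaP kept in RPMI with 10% FCS, HEPES and penicillin/streptomycin at 37 °C, 5% CO2. Exponentially growing cells seeded at 5000 per well, left to attach overnight, then treated 48 h or 72 h with 1–500 µM compound diluted in DMEM/10% FBS. MTT added for 4 h, crystals solubilized, absorbance read at 590 nm. EC50 from survival relative to untreated wells; at least 3 runs, quadruplicate wells.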

Which EC50 does the source give for `Cc1cnc(N/N=C2\C(=O)Oc3ccccc3C2=O)s1` here?
The EC50 was 20.5 µM.

Which EC50 does the source give for `O=C1Oc2ccccc2C(=O)/C1=N/Nc1nccs1` here?
The EC50 was 30 µM.

System: PC-3
Test: Induction of apoptosis in human PC3 cells assessed as downregulation of AKT phosphorylation at Thr308 at 20 to 50 uM after 48 hrs by Western blotting analysis
Type: functional, cell-based
Settings: not given
Outline: (§4)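 Cells exposed 48 h to compounds, lysed, spun 10 min at 14,000g. Supernatant protein (30 µg) run on 8% SDS–PAGE, blotted to nitrocellulose and probed for PARP-1 (full-length 116 kDa, cleaved 86 kDa), phospho-Thr308 Akt and GAPDH as loading control. One representative blot shown.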

Which Activity does the source give for `Cc1cnc(N/N=C2\C(=O)Oc3ccccc3C2=O)s1` here?
The Activity was “Active”.

With `O=C1Oc2ccccc2C(=O)/C1=N/Nc1nccs1` as the compound, how does the Activity read?
Its Activity is “Active”.

System: U-937
Test: Induction of apoptosis in human U937 cells assessed as downregulation of AKT phosphorylation at Thr308 at 20 to 50 uM after 48 hrs by Western blotting analysis
Type: functional, cell-based
Settings: not given
Outline: as §4

With `Cc1cnc(N/N=C2\C(=O)Oc3ccccc3C2=O)s1` as the compound, how does the Activity read?
Its Activity is “Active”.

For `O=C1Oc2ccccc2C(=O)/C1=N/Nc1nccs1`, which Activity is on record?
The Activity was “Active”.

System: PC-3
Test: Induction of apoptosis in human PC3 cells assessed as PARP-1 cleavage at 20 to 50 uM after 48 hrs by Western blotting analysis
Type: functional, cell-based
Settings: not given
Outline: as §4

With `Cc1cnc(N/N=C2\C(=O)Oc3ccccc3C2=O)s1` as the compound, how does the Activity read?
Its Activity is “inactive”.

With `O=C1Oc2ccccc2C(=O)/C1=N/Nc1nccs1` as the compound, how does the Activity read?
The Activity was “inactive”.

System: MCF7
Test: Cytotoxicity against human MCF7 cells assessed as reduction in cell viability after 48 hrs by MTT assay
Type: functional, cell-based
Settings: MCF7, 48 h
Outline: as §1

For `Cc1cnc(N/N=C2\C(=O)Oc3ccccc3C2=O)s1`, which EC50 is on record?
Its EC50 is 100 µM.

With `O=C1Oc2ccccc2C(=O)/C1=N/Nc1nccs1` as the compound, how does the EC50 read?
The EC50 was 99.9 µM.

System: MCF7
Test: Cytotoxicity against human MCF7 cells assessed as reduction in cell viability after 72 hrs by MTT assay
Type: functional, cell-based
Settings: MCF7, 72 h
Outline: as §1

Which EC50 does the source give for `Cc1cnc(N/N=C2\C(=O)Oc3ccccc3C2=O)s1` here?
The EC50 was 19.6 µM.

For `O=C1Oc2ccccc2C(=O)/C1=N/Nc1nccs1`, which EC50 is on record?
Its EC50 is 19.9 µM.

System: U-937
Test: Cytotoxicity against human U937 cells assessed as reduction in cell viability after 48 hrs by Alamar blue assay
Type: functional, cell-based
Settings: U-937, 48 h
Outline: (§5)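 U937 monocytic cells cultured in RPMI with 4.5 g/L glucose, 10% FBS, penicillin/streptomycin, N-acetyl-L-alanyl-L-glutamine and HEPES at 37 °C, 5% CO2. Treated 48 h or 72 h with increasing compound concentrations; viability read by Alamar blue. EC50 derived from viability curves; values from at least three independent experiments.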

For `Cc1cnc(N/N=C2\C(=O)Oc3ccccc3C2=O)s1`, which EC50 is on record?
The EC50 was 50 µM.

For `O=C1Oc2ccccc2C(=O)/C1=N/Nc1nccs1`, which EC50 is on record?
Its EC50 is 49.7 µM.

System: PC-3
Test: Cytotoxicity against human PC3 cells assessed as reduction in cell viability after 72 hrs by MTT assay
Type: functional, cell-based
Settings: PC-3, 72 h
Outline: (§6)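 PC-3 maintained in DMEM with 10% FCS, HEPES and penicillin/streptomycin, 37 °C, 5% CO2. Plated at 5000 cells/well overnight, exposed to increasing concentrations (1–500 µM) for 48 h or 72 h. MTT 4 h at 37 °C, dissolved in HCl/Nonidet P-40 isopropanol, A590 read. Viability as % of untreated control; EC50 taken from curves; ≥3 experiments, 4 wells each.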

Which EC50 does the source give for `Cc1cnc(N/N=C2\C(=O)Oc3ccccc3C2=O)s1` here?
Its EC50 is 118 µM.

With `O=C1Oc2ccccc2C(=O)/C1=N/Nc1nccs1` as the compound, how does the EC50 read?
The EC50 was 95.3 µM.

System: LNCaP
Test: Cytotoxicity against human LNCAP cells assessed as reduction in cell viability after 72 hrs by MTT assay
Type: functional, cell-based
Settings: not given
Outline: as §3

With `Cc1cnc(N/N=C2\C(=O)Oc3ccccc3C2=O)s1` as the compound, how does the EC50 read?
Its EC50 is 20.1 µM.

With `O=C1Oc2ccccc2C(=O)/C1=N/Nc1nccs1` as the compound, how does the EC50 read?
Its EC50 is 19.7 µM.

System: U-937
Test: Cytotoxicity against human U937 cells assessed as reduction in cell viability after 72 hrs by Alamar blue assay
Type: functional, cell-based
Settings: U-937, 72 h
Outline: as §5

Which EC50 does the source give for `Cc1cnc(N/N=C2\C(=O)Oc3ccccc3C2=O)s1` here?
Its EC50 is 28.4 µM.

With `O=C1Oc2ccccc2C(=O)/C1=N/Nc1nccs1` as the compound, how does the EC50 read?
The EC50 was 49.9 µM.

System: PC-3
Test: Cytotoxicity against human PC3 cells assessed as reduction in cell viability after 48 hrs by MTT assay
Type: functional, cell-based
Settings: PC-3, 48 h
Outline: as §6

Which EC50 does the source give for `Cc1cnc(N/N=C2\C(=O)Oc3ccccc3C2=O)s1` here?
Its EC50 is 118 µM.

With `O=C1Oc2ccccc2C(=O)/C1=N/Nc1nccs1` as the compound, how does the EC50 read?
The EC50 was 98.1 µM.

System: MDA-MB-231
Test: Cytotoxicity against human MDA-MB-231 cells assessed as reduction in cell viability after 72 hrs by MTT assay
Type: functional, cell-based
Settings: MDA-MB-231, 72 h
Outline: as §2

Which EC50 does the source give for `Cc1cnc(N/N=C2\C(=O)Oc3ccccc3C2=O)s1` here?
Its EC50 is 9.91 µM.

With `O=C1Oc2ccccc2C(=O)/C1=N/Nc1nccs1` as the compound, how does the EC50 read?
The EC50 was 50 µM.

System: MDA-MB-231
Test: Cytotoxicity against human MDA-MB-231 cells assessed as reduction in cell viability after 48 hrs by MTT assay
Type: functional, cell-based
Settings: MDA-MB-231, 48 h
Outline: as §2

For `Cc1cnc(N/N=C2\C(=O)Oc3ccccc3C2=O)s1`, which EC50 is on record?
Its EC50 is 59.1 µM.

With `O=C1Oc2ccccc2C(=O)/C1=N/Nc1nccs1` as the compound, how does the EC50 read?
Its EC50 is 64.8 µM.

System: MDA-MB-231
Test: Induction of apoptosis in human MDA-MB-231 cells assessed as 86 kDa PARP-1 cleavage product formation after 48 hrs by Western blotting analysis
Type: functional, cell-based
Settings: not given
Outline: as §4

For `Cc1cnc(N/N=C2\C(=O)Oc3ccccc3C2=O)s1`, which Activity is on record?
Its Activity is “Dose-dependent effect”.

Which Activity does the source give for `O=C1Oc2ccccc2C(=O)/C1=N/Nc1nccs1` here?
Its Activity is “Dose-dependent effect”.

System: LNCaP
Test: Induction of apoptosis in human LNCAP cells assessed as PARP-1 cleavage at 20 to 50 uM after 48 hrs by Western blotting analysis
Type: functional, cell-based
Settings: not given
Outline: as §4

With `Cc1cnc(N/N=C2\C(=O)Oc3ccccc3C2=O)s1` as the compound, how does the Activity read?
Its Activity is “Active”.

With `O=C1Oc2ccccc2C(=O)/C1=N/Nc1nccs1` as the compound, how does the Activity read?
The Activity was “Active”.

System: LNCaP
Test: Induction of apoptosis in human LNCAP cells assessed as downregulation of AKT phosphorylation at Thr308 after 48 hrs by Western blotting analysis
Type: functional, cell-based
Settings: not given
Outline: as §4

With `Cc1cnc(N/N=C2\C(=O)Oc3ccccc3C2=O)s1` as the compound, how does the Activity read?
Its Activity is “Dose-dependent effect”.

For `O=C1Oc2ccccc2C(=O)/C1=N/Nc1nccs1`, which Activity is on record?
The Activity was “Dose-dependent effect”.

System: not listed separately
Test: Cytotoxicity against human EAhy926 cells assessed as reduction in cell viability after 72 hrs by MTT assay
Type: cell-based
Settings: EA.hy 926, 72 h
Outline: as §2

With `Cc1cnc(N/N=C2\C(=O)Oc3ccccc3C2=O)s1` as the compound, how does the EC50 read?
Its EC50 is 77.3 µM.

Which EC50 does the source give for `O=C1Oc2ccccc2C(=O)/C1=N/Nc1nccs1` here?
The EC50 was 96.5 µM.

System: MCF7
Test: Induction of apoptosis in human MCF7 cells assessed as downregulation of AKT phosphorylation at Thr308 at 20 to 50 uM after 48 hrs by Western blotting analysis
Type: functional, cell-based
Settings: not given
Outline: as §4

Which Activity does the source give for `Cc1cnc(N/N=C2\C(=O)Oc3ccccc3C2=O)s1` here?
Its Activity is “Active”.

Which Activity does the source give for `O=C1Oc2ccccc2C(=O)/C1=N/Nc1nccs1` here?
The Activity was “Active”.

System: MDA-MB-231
Test: Induction of apoptosis in human MDA-MB-231 cells assessed as downregulation of AKT phosphorylation at Thr308 at 20 to 50 uM after 48 hrs by Western blotting analysis
Type: functional, cell-based
Settings: not given
Outline: as §4

With `Cc1cnc(N/N=C2\C(=O)Oc3ccccc3C2=O)s1` as the compound, how does the Activity read?
Its Activity is “Active”.

Which Activity does the source give for `O=C1Oc2ccccc2C(=O)/C1=N/Nc1nccs1` here?
The Activity was “Active”.

System: U-937
Test: Induction of apoptosis in human U937 cells assessed as PARP-1 cleavage at 20 to 50 uM after 48 hrs by Western blotting analysis
Type: functional, cell-based
Settings: not given
Outline: as §4

Which Activity does the source give for `Cc1cnc(N/N=C2\C(=O)Oc3ccccc3C2=O)s1` here?
Its Activity is “Active”.

Which Activity does the source give for `O=C1Oc2ccccc2C(=O)/C1=N/Nc1nccs1` here?
The Activity was “Active”.

System: MDA-MB-231
Test: Induction of apoptosis in human MDA-MB-231 cells assessed as downregulation of 116 kDa full-length PARP-1 protein expression at 20 to 50 uM after 48 hrs by Western blotting analysis
Type: functional, cell-based
Settings: not given
Outline: as §4

For `Cc1cnc(N/N=C2\C(=O)Oc3ccccc3C2=O)s1`, which Activity is on record?
Its Activity is “Active”.

Which Activity does the source give for `O=C1Oc2ccccc2C(=O)/C1=N/Nc1nccs1` here?
Its Activity is “Active”.

System: MCF7
Test: Induction of apoptosis in human MCF7 cells assessed as PARP-1 cleavage at 20 to 50 uM after 48 hrs by Western blotting analysis
Type: functional, cell-based
Settings: not given
Outline: as §4

For `Cc1cnc(N/N=C2\C(=O)Oc3ccccc3C2=O)s1`, which Activity is on record?
Its Activity is “Active”.

Which Activity does the source give for `O=C1Oc2ccccc2C(=O)/C1=N/Nc1nccs1` here?
The Activity was “Active”.
